Experimental data: BindingDB's records for doi:10.1016/j.bmc.2018.01.022 (Csic and Universidad De Sevilla, 2018)
pIC50: −log10 of the molar value.

Key:
Midkine = target: T1, Midkine (Homo sapiens, UniProt P21741); test: Inhibition of fluorescein labelled heparin-like hexasaccharide probe binding to recombinant human midkine after 5 mins by fluorescence polarization assay
T1 sequence (P21741 whole entry): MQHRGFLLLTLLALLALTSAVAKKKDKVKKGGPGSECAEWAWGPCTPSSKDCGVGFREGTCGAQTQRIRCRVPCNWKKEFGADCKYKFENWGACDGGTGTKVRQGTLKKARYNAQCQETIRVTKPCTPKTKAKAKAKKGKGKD
Summary of the method: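 Recombinant human midkine at 63 nM final with 10 nM fluorescein-labelled heparin-like hexasaccharide probe in PBS (10 mM, pH 7.4) plus 0.5% BSA. […] Shaken 5 min in the dark; polarization read at ex 485 / em 535 nm. Triplicate wells averaged, one-site competition fit for IC50. At least three independent experiments.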

[1] = target: Fibroblast growth factor 2 (Homo sapiens, UniProt P09038); test: Inhibition of fluorescein labelled heparin-like hexasaccharide probe binding to recombinant human FGF-2 after 5 mins by fluorescence polarization assay
Sequence of Fibroblast growth factor 2 (P09038 143-288 limits assumed): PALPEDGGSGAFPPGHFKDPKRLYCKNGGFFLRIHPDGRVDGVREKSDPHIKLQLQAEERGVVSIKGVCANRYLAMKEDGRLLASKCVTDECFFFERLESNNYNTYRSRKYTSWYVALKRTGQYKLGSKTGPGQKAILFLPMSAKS
Summary of the method: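 Competition fluorescence polarization in PBS (10 mM, pH 7.4) with 0.5% BSA final. Recombinant human FGF-2 at 97 nM final, fluorescein-labelled heparin-like hexasaccharide probe at 10 nM final, inhibitor serially diluted, final 25 µM to 12.5 nM. Shaken 5 min in the dark, then read at ex 485 / em 535 nm. Triplicate wells. One-site competitive fit against log concentration gives IC50. Mean ± SD of three independent experiments.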

| pIC50 (Midkine) | pIC50 [1] | Structure (SMILES) |
| --- | --- | --- |
| 6.15 |  | COc1ccc(O[C@@H]2O[C@H](COC(=O)CCC(F)(F)C(F)(F)C(F)(F)C(F)(F)C(F)(F)C(F)(F)C(F)(F)C(F)(F)F)[C@@H](O[C@@H]3O[C@H](COS(=O)(=O)O)[C@@H](OS(=O)(=O)O)[C@H](OC(=O)CCC(C)=O)[C@H]3N3C(=O)c4ccccc4C3=O)[C@H](OCc3ccccc3)[C@H]2OC(=O)c2ccccc2)cc1 |
| 6.57 | 5.62 | COc1ccc(O[C@@H]2O[C@H](COC(=O)CCC(F)(F)C(F)(F)C(F)(F)C(F)(F)C(F)(F)C(F)(F)C(F)(F)C(F)(F)F)[C@@H](O[C@@H]3O[C@H](COS(=O)(=O)O)[C@@H](OS(=O)(=O)O)[C@H](O[C@@H]4O[C@H](COC(=O)C(C)(C)C)[C@@H](O[C@@H]5O[C@H](COS(=O)(=O)O)[C@@H](OS(=O)(=O)O)[C@H](OC(=O)CCC(C)=O)[C@H]5N5C(=O)c6ccccc6C5=O)[C@H](OCc5ccccc5)[C@H]4OC(=O)c4ccccc4)[C@H]3N3C(=O)c4ccccc4C3=O)[C@H](OCc3ccccc3)[C@H]2OC(=O)c2ccccc2)cc1 |
| < 3.60 |  | COc1ccc(O[C@@H]2O[C@H](CO)[C@@H](O[C@@H]3O[C@H](COS(=O)(=O)O)[C@@H](OS(=O)(=O)O)[C@H](O)[C@H]3NC(C)=O)[C@H](OCc3ccccc3)[C@H]2O)cc1 |
| < 3.60 |  | COc1ccc(O[C@@H]2O[C@H](CO)[C@@H](O[C@@H]3O[C@H](COS(=O)(=O)O)[C@@H](OS(=O)(=O)O)[C@H](O)[C@H]3NC(C)=O)[C@H](O)[C@H]2O)cc1 |
